What was measured:
Bcr/Abl fusion protein = Bcr/Abl fusion protein (Homo sapiens, UniProt P00519); assay: Inhibition of BCR/ABL (unknown origin) after 40 mins by ADP-Glo kinase assay; assay type: protein assay
K562 = assay: Antiproliferative activity against Bcr/Abl positive human K562 cells after 48 hrs by MTT method; assay type: functional, cell-based; conditions: K562, 48 h
Procedure, shortened: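 Bcr–Abl positive K562 cells in exponential growth plated at 1 × 10⁴ cells/well and incubated 24 h at 37 °C. Compounds then added at various concentrations for 48 h. MTT (5 mg/mL) added for 4 h at 37 °C, supernatant discarded, formazan dissolved in DMSO. Absorbance read at 570 nm.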

Sequence of Bcr/Abl fusion protein (P00519 whole entry, the tested form may be a part): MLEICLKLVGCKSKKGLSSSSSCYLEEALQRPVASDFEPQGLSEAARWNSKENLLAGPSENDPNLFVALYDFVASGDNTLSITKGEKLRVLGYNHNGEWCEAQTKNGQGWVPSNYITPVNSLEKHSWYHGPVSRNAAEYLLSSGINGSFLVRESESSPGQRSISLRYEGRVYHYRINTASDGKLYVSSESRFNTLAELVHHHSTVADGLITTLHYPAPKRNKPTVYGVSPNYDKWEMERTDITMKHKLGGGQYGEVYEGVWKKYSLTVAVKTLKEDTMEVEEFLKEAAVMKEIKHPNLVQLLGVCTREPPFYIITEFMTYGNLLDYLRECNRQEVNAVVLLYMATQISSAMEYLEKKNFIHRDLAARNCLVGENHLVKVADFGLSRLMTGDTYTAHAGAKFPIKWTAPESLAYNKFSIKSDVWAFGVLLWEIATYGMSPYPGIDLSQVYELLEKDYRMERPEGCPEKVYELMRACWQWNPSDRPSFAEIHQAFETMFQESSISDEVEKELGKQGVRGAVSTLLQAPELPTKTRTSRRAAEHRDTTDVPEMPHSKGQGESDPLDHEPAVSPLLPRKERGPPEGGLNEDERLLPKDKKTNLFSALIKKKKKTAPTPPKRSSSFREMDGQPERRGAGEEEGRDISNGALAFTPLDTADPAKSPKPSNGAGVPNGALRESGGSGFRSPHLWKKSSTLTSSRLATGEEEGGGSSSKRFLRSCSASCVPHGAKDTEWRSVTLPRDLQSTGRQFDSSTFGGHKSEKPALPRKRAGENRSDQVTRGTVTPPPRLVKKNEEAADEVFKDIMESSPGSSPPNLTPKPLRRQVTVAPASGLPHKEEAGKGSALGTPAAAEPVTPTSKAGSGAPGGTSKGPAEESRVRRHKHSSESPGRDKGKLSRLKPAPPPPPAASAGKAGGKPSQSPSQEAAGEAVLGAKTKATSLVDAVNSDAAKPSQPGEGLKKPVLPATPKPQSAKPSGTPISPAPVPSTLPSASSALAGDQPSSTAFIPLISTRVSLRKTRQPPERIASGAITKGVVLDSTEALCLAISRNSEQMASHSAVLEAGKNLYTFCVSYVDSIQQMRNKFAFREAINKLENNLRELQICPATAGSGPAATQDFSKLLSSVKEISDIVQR
Sequence of Bcr/Abl fusion protein (P11274 whole entry, further chain, the tested form may be a part): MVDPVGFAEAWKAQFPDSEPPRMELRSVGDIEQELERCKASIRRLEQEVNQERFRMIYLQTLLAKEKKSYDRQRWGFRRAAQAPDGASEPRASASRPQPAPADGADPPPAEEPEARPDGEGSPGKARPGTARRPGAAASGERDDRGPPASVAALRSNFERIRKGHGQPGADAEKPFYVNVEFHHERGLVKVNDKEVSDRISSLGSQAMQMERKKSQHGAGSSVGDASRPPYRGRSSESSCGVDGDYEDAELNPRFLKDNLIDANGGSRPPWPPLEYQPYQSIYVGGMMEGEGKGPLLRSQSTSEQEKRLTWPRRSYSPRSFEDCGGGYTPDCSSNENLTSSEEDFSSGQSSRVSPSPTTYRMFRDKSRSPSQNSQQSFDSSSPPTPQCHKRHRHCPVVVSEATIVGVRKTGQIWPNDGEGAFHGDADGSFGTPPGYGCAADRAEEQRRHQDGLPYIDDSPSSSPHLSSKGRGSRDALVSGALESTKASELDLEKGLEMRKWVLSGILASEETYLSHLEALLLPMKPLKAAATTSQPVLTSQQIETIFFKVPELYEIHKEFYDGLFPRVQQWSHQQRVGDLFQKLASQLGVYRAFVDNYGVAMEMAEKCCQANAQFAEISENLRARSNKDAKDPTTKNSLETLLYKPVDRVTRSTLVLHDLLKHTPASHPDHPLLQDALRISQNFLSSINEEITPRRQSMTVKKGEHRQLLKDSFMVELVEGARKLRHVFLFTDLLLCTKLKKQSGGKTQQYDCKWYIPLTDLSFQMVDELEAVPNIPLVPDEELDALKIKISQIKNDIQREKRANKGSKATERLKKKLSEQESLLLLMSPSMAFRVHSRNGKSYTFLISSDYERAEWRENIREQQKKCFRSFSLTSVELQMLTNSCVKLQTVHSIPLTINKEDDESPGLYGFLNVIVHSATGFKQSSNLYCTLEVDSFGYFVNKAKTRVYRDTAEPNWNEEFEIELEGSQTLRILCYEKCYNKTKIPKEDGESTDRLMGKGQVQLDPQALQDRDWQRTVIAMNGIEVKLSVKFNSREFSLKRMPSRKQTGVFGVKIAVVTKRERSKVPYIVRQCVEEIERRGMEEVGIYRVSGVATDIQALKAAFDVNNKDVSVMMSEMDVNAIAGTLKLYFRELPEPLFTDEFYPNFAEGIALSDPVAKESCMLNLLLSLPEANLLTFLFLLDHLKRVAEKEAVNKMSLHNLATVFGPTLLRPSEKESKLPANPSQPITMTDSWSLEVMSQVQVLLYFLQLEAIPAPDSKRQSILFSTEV

| IC50 (Bcr/Abl fusion protein) | IC50 (K562) | Compound |
| --- | --- | --- |
| 78.6 µM | 283 µM | O=C(c1ccc(-c2cc(Nc3ccc(C(F)(F)F)cc3)ncn2)cc1)N1CCN(C(=O)c2ccccc2F)CC1 |
| 354 µM | > 500 µM | CC(C)(C)c1ccc(Nc2cc(-c3ccc(C(=O)N4CCN(C(=O)c5ccccc5F)CC4)cc3)ncn2)cc1 |
| 0.05 µM | 14.5 µM | O=C(c1ccc(-c2cc(Nc3ccccc3F)ncn2)cc1)N1CCN(C(=O)c2ccccc2F)CC1 |
| > 500 µM | > 500 µM | O=C(c1ccc(-c2cc(Nc3cccc(Br)c3)ncn2)cc1)N1CCN(C(=O)c2ccccc2F)CC1 |
| 0.385 µM | – | CC(=O)c1cccc(Nc2cc(-c3ccc(C(=O)N4CCN(C(=O)c5ccccc5F)CC4)cc3)ncn2)c1 |
| > 500 µM | > 500 µM | O=C(c1ccc(-c2cc(Nc3ccc(Cl)cc3Cl)ncn2)cc1)N1CCN(C(=O)c2ccccc2F)CC1 |
| 141 µM | 80.7 µM | O=C(c1ccc(-c2cc(Nc3ccccc3Cl)ncn2)cc1)N1CCN(C(=O)c2ccccc2F)CC1 |
| > 500 µM | > 500 µM | O=C(c1ccc(-c2cc(Nc3ccc(F)c(F)c3)ncn2)cc1)N1CCN(C(=O)c2ccccc2F)CC1 |
| 16.1 µM | – | COc1cccc(Nc2cc(-c3ccc(C(=O)N4CCN(C(=O)c5ccccc5F)CC4)cc3)ncn2)c1 |
| > 500 µM | > 500 µM | CC(C)c1cccc(Nc2cc(-c3ccc(C(=O)N4CCN(C(=O)c5ccccc5F)CC4)cc3)ncn2)c1 |
| 6.06 µM | – | O=C(c1ccc(-c2cc(Nc3cccc(F)c3)ncn2)cc1)N1CCN(C(=O)c2ccccc2Cl)CC1 |
| 0.07 µM | 21.4 µM | O=C(c1ccc(-c2cc(Nc3ccccc3Cl)ncn2)cc1)N1CCN(C(=O)c2ccccc2Cl)CC1 |
| 1.44 µM | 86.9 µM | O=C(c1ccc(-c2cc(Nc3ccc(F)cc3)ncn2)cc1)N1CCN(C(=O)c2cccc(C(F)(F)F)c2)CC1 |
| 13.5 µM | 106 µM | COc1cccc(Nc2cc(-c3ccc(C(=O)N4CCN(C(=O)c5cccc(C(F)(F)F)c5)CC4)cc3)ncn2)c1 |
| 0.872 µM | – | O=C(c1ccc(-c2cc(Nc3cccc(C(F)(F)F)c3)ncn2)cc1)N1CCN(C(=O)c2ccccc2F)CC1 |
| 0.017 µM | 17.8 µM | O=C(c1ccc(-c2cc(Nc3cccc(F)c3)ncn2)cc1)N1CCN(C(=O)c2ccccc2F)CC1 |
| – | 306 µM | O=C(c1ccc(-c2cc(Nc3ccc(Br)cc3)ncn2)cc1)N1CCN(C(=O)c2ccccc2F)CC1 |
| 277 µM | 363 µM | O=C(c1ccc(-c2cc(Nc3ccc(F)cc3)ncn2)cc1)N1CCN(C(=O)c2ccccc2F)CC1 |
| > 500 µM | > 500 µM | Cc1ccc(Nc2cc(-c3ccc(C(=O)N4CCN(C(=O)c5ccccc5F)CC4)cc3)ncn2)cc1Cl |
| > 500 µM | > 500 µM | O=C(c1ccc(-c2cc(Nc3ccc(Cl)c(Cl)c3)ncn2)cc1)N1CCN(C(=O)c2ccccc2F)CC1 |
| 91.8 µM | – | O=C(c1ccc(-c2cc(Nc3cccc(Cl)c3)ncn2)cc1)N1CCN(C(=O)c2ccccc2F)CC1 |
| 0.13 µM | 60.4 µM | O=C(c1ccc(-c2cc(Nc3cc(C(F)(F)F)cc(C(F)(F)F)c3)ncn2)cc1)N1CCN(C(=O)c2ccccc2F)CC1 |
| – | > 500 µM | Cc1ccc(Nc2cc(-c3ccc(C(=O)N4CCN(C(=O)c5ccccc5F)CC4)cc3)ncn2)cc1 |
| – | 102 µM | COc1cccc(Nc2cc(-c3ccc(C(=O)N4CCN(C(=O)c5ccccc5Cl)CC4)cc3)ncn2)c1 |
| > 500 µM | – | CC(C)(C)c1ccc(Nc2cc(-c3ccc(C(=O)N4CCN(C(=O)c5ccccc5Cl)CC4)cc3)ncn2)cc1 |
| 0.563 µM | 25.9 µM | O=C(c1ccc(-c2cc(Nc3cccc(C(F)(F)F)c3)ncn2)cc1)N1CCN(C(=O)c2cccc(C(F)(F)F)c2)CC1 |
| 266 µM | 562 µM | O=C(c1ccc(-c2cc(Nc3ccc(Cl)cc3Cl)ncn2)cc1)N1CCN(C(=O)c2cccc(C(F)(F)F)c2)CC1 |
| – | 4.12 µM | Cc1ccc(NC(=O)c2ccc(CN3CCN(C)CC3)cc2)cc1Nc1nccc(-c2cccnc2)n1 [IMATINIB] |

From ChEMBL document CHEMBL3352374, “Discovery of novel Bcr-Abl inhibitors targeting myristoyl pocket and ATP site” (Bioorg Med Chem, 2014)
